Assay results reported in ChEMBL document CHEMBL5376013, “Design, synthesis and biological evaluation of novel morpholinopyrimidine-5-carbonitrile derivatives as dual PI3K/mTOR inhibitors” (RSC Med Chem, 2024).

Assays:
Assay type in all cases: functional
Settings in all cases: read-out: GI
[1] = system: HL-60; assay: Antitumor activity against human HL-60 cells assessed as growth inhibition at 10 uM relative to control
Summary of the method: (§1)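 After drug addition, plates were incubated 48 h at 37 °C under 5% CO2. Adherent cells were fixed with cold TCA (10% final, 60 min, 4 °C) and suspension cells with 16% final TCA. Staining used 0.4% SRB in 1% acetic acid, solubilized in 10 mM trizma, read at A515. Percent growth was calculated from time-zero, control and treated absorbances.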

[2] = system: K562; assay: Antitumor activity against human K562 cells assessed as growth inhibition at 10 uM relative to control; summary of the method: as §1
[3] = system: MOLT-4; assay: Antitumor activity against human MOLT-4 cells assessed as growth inhibition at 10 uM relative to control; summary of the method: as §1
[4] = system: SR; assay: Antitumor activity against human SR cells assessed as growth inhibition at 10 uM relative to control
Summary of the method: (§2)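 Drug exposure 48 h at 37 °C, 5% CO2. Adherent cells fixed with cold TCA (10% final), suspension cells with TCA (16% final). Stained with 0.4% SRB in 1% acetic acid, dissolved in 10 mM Tris, A515. Growth relative to time-zero and untreated control.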

[5] = system: A549; assay: Antitumor activity against human A549 cells assessed as growth inhibition at 10 uM relative to control; summary of the method: as §1
[6] = system: EKVX; assay: Antitumor activity against human EKVX cells assessed as growth inhibition at 10 uM relative to control; summary of the method: as §1
[7] = system: HOP-62; assay: Antitumor activity against human HOP-62 cells assessed as growth inhibition at 10 uM relative to control; summary of the method: as §1
[8] = system: HOP-92; assay: Antitumor activity against human HOP-92 cells assessed as growth inhibition at 10 uM relative to control; summary of the method: as §1
[9] = system: NCI-H226; assay: Antitumor activity against human NCI-H226 cells assessed as growth inhibition at 10 uM relative to control; summary of the method: as §1
[10] = system: NCI-H23; assay: Antitumor activity against human NCI-H23 cells assessed as growth inhibition at 10 uM relative to control; summary of the method: as §1
[11] = system: NCI-H322M; assay: Antitumor activity against human NCI-H322M cells assessed as growth inhibition at 10 uM relative to control; summary of the method: as §1
[12] = system: NCI-H522; assay: Antitumor activity against human NCI-H522 cells assessed as growth inhibition at 10 uM relative to control; summary of the method: as §1
[13] = system: COLO 205; assay: Antitumor activity against human COLO 205 cells assessed as growth inhibition at 10 uM relative to control; summary of the method: as §1
[14] = system: HCC 2998; assay: Antitumor activity against human HCC 2998 cells assessed as growth inhibition at 10 uM relative to control; summary of the method: as §1
[15] = system: HCT-116; assay: Antitumor activity against human HCT-116 cells assessed as growth inhibition at 10 uM relative to control; summary of the method: as §1
[16] = system: HCT-15; assay: Antitumor activity against human HCT-15 cells assessed as growth inhibition at 10 uM relative to control; summary of the method: as §1
[17] = system: SF-268; assay: Antitumor activity against human SF-268 cells assessed as growth inhibition at 10 uM relative to control; summary of the method: as §1
[18] = system: SF-295; assay: Antitumor activity against human SF-295 cells assessed as growth inhibition at 10 uM relative to control; summary of the method: as §1
[19] = system: SF-539; assay: Antitumor activity against human SF-539 cells assessed as growth inhibition at 10 uM relative to control; summary of the method: as §1
[20] = system: SNB-19; assay: Antitumor activity against human SNB-19 cells assessed as growth inhibition at 10 uM relative to control; summary of the method: as §2
[21] = system: SNB-75; assay: Antitumor activity against human SNB-75 cells assessed as growth inhibition at 10 uM relative to control; summary of the method: as §2
[22] = system: U-251; assay: Antitumor activity against human U-251 cells assessed as growth inhibition at 10 uM relative to control; summary of the method: as §2
[23] = system: LOX IMVI; assay: Antitumor activity against human LOX IMVI cells assessed as growth inhibition at 10 uM relative to control; summary of the method: as §1
[24] = system: M14; assay: Antitumor activity against human M14 cells assessed as growth inhibition at 10 uM relative to control; summary of the method: as §1
[25] = system: MDA-MB-435; assay: Antitumor activity against human MDA-MB-435 cells assessed as growth inhibition at 10 uM relative to control; summary of the method: as §1
[26] = system: SK-MEL-2; assay: Antitumor activity against human SK-MEL-2 cells assessed as growth inhibition at 10 uM relative to control; summary of the method: as §1
[27] = system: SK-MEL-5; assay: Antitumor activity against human SK-MEL-5 cells assessed as growth inhibition at 10 uM relative to control; summary of the method: as §2
[28] = system: UACC-257; assay: Antitumor activity against human UACC-257 cells assessed as growth inhibition at 10 uM relative to control; summary of the method: as §2
[29] = system: IGROV-1; assay: Antitumor activity against human IGROV-1 cells assessed as growth inhibition at 10 uM relative to control; summary of the method: as §1
[30] = system: OVCAR-3; assay: Antitumor activity against human OVCAR-3 cells assessed as growth inhibition at 10 uM relative to control; summary of the method: as §1
[31] = system: OVCAR-4; assay: Antitumor activity against human OVCAR-4 cells assessed as growth inhibition at 10 uM relative to control; summary of the method: as §1
[32] = system: OVCAR-5; assay: Antitumor activity against human OVCAR-5 cells assessed as growth inhibition at 10 uM relative to control; summary of the method: as §1
[33] = system: OVCAR-8; assay: Antitumor activity against human OVCAR-8 cells assessed as growth inhibition at 10 uM relative to control; summary of the method: as §1
[34] = system: SK-OV-3; assay: Antitumor activity against human SK-OV-3 cells assessed as growth inhibition at 10 uM relative to control; summary of the method: as §2
[35] = system: 786-0; assay: Antitumor activity against human 786-0 cells assessed as growth inhibition at 10 uM relative to control; summary of the method: as §1
[36] = system: A498; assay: Antitumor activity against human A498 cells assessed as growth inhibition at 10 uM relative to control; summary of the method: as §1
[37] = system: CAKI-1; assay: Antitumor activity against human CAKI-1 cells assessed as growth inhibition at 10 uM relative to control; summary of the method: as §1
[38] = system: RXF 393; assay: Antitumor activity against human RXF 393 cells assessed as growth inhibition at 10 uM relative to control; summary of the method: as §1
[39] = system: TK-10; assay: Antitumor activity against human TK-10 cells assessed as growth inhibition at 10 uM relative to control; summary of the method: as §2
[40] = system: UO-31; assay: Antitumor activity against human UO-31 cells assessed as growth inhibition at 10 uM relative to control; summary of the method: as §2
[41] = system: PC-3; assay: Antitumor activity against human PC-3 cells assessed as growth inhibition at 10 uM relative to control; summary of the method: as §1
[42] = system: DU-145; assay: Antitumor activity against human DU-145 cells assessed as growth inhibition at 10 uM relative to control; summary of the method: as §1
[43] = system: MCF7; assay: Antitumor activity against human MCF7 cells assessed as growth inhibition at 10 uM relative to control; summary of the method: as §1
[44] = system: MDA-MB-231; assay: Antitumor activity against human MDA-MB-231 cells assessed as growth inhibition at 10 uM relative to control; summary of the method: as §1
[45] = system: Hs-578T; assay: Antitumor activity against human Hs-578T cells assessed as growth inhibition at 10 uM relative to control; summary of the method: as §1
[46] = system: BT-549; assay: Antitumor activity against human BT-549 cells assessed as growth inhibition at 10 uM relative to control; summary of the method: as §1

With N#Cc1c(-c2ccc(Cl)cc2)nc(N2NC(=O)CC2=N)nc1N1CCOCC1 as the compound, how does the inhibition of growth at 10 µM [1] read?
The inhibition of growth at 10 µM was under 1%.

And the inhibition of growth at 10 µM [2]?
The inhibition of growth at 10 µM was under 1%.

And the inhibition of growth at 10 µM [3]?
The inhibition of growth at 10 µM was under 1%.

And the inhibition of growth at 10 µM [4]?
The inhibition of growth at 10 µM was under 1%.

And the inhibition of growth at 10 µM [5]?
Its inhibition of growth at 10 µM is under 1%.

What about the inhibition of growth at 10 µM [6] of the same compound?
The inhibition of growth at 10 µM was under 1%.

What about the inhibition of growth at 10 µM [7] of the same compound?
The inhibition of growth at 10 µM was under 1%.

What about the inhibition of growth at 10 µM [8] of the same compound?
The inhibition of growth at 10 µM was 12.6%.

And the inhibition of growth at 10 µM [9]?
The inhibition of growth at 10 µM was under 1%.

What about the inhibition of growth at 10 µM [10] of the same compound?
Its inhibition of growth at 10 µM is under 1%.

And the inhibition of growth at 10 µM [11]?
Its inhibition of growth at 10 µM is under 1%.

What about the inhibition of growth at 10 µM [12] of the same compound?
The inhibition of growth at 10 µM was 13.6%.

And the inhibition of growth at 10 µM [13]?
The inhibition of growth at 10 µM was under 1%.

And the inhibition of growth at 10 µM [14]?
Its inhibition of growth at 10 µM is under 1%.

What about the inhibition of growth at 10 µM [15] of the same compound?
The inhibition of growth at 10 µM was under 1%.

What about the inhibition of growth at 10 µM [16] of the same compound?
Its inhibition of growth at 10 µM is under 1%.

And the inhibition of growth at 10 µM [17]?
The inhibition of growth at 10 µM was under 1%.

And the inhibition of growth at 10 µM [18]?
The inhibition of growth at 10 µM was under 1%.

What about the inhibition of growth at 10 µM [19] of the same compound?
The inhibition of growth at 10 µM was under 1%.

And the inhibition of growth at 10 µM [20]?
Its inhibition of growth at 10 µM is under 1%.

What about the inhibition of growth at 10 µM [21] of the same compound?
The inhibition of growth at 10 µM was 24.3%.

And the inhibition of growth at 10 µM [22]?
The inhibition of growth at 10 µM was under 1%.

And the inhibition of growth at 10 µM [23]?
Its inhibition of growth at 10 µM is under 1%.

What about the inhibition of growth at 10 µM [24] of the same compound?
The inhibition of growth at 10 µM was under 1%.

What about the inhibition of growth at 10 µM [25] of the same compound?
Its inhibition of growth at 10 µM is under 1%.

And the inhibition of growth at 10 µM [26]?
Its inhibition of growth at 10 µM is under 1%.

What about the inhibition of growth at 10 µM [27] of the same compound?
Its inhibition of growth at 10 µM is under 1%.

What about the inhibition of growth at 10 µM [28] of the same compound?
Its inhibition of growth at 10 µM is under 1%.

What about the inhibition of growth at 10 µM [29] of the same compound?
Its inhibition of growth at 10 µM is under 1%.

And the inhibition of growth at 10 µM [30]?
The inhibition of growth at 10 µM was under 1%.

And the inhibition of growth at 10 µM [31]?
The inhibition of growth at 10 µM was under 1%.

What about the inhibition of growth at 10 µM [32] of the same compound?
The inhibition of growth at 10 µM was under 1%.

And the inhibition of growth at 10 µM [33]?
The inhibition of growth at 10 µM was under 1%.

And the inhibition of growth at 10 µM [34]?
The inhibition of growth at 10 µM was under 1%.

What about the inhibition of growth at 10 µM [35] of the same compound?
Its inhibition of growth at 10 µM is under 1%.

And the inhibition of growth at 10 µM [36]?
Its inhibition of growth at 10 µM is 34.3%.

And the inhibition of growth at 10 µM [37]?
Its inhibition of growth at 10 µM is under 1%.

And the inhibition of growth at 10 µM [38]?
The inhibition of growth at 10 µM was under 1%.

What about the inhibition of growth at 10 µM [39] of the same compound?
Its inhibition of growth at 10 µM is under 1%.

What about the inhibition of growth at 10 µM [40] of the same compound?
Its inhibition of growth at 10 µM is 24.6%.

What about the inhibition of growth at 10 µM [41] of the same compound?
The inhibition of growth at 10 µM was under 1%.

And the inhibition of growth at 10 µM [42]?
Its inhibition of growth at 10 µM is under 1%.

And the inhibition of growth at 10 µM [43]?
The inhibition of growth at 10 µM was 1%.

What about the inhibition of growth at 10 µM [44] of the same compound?
Its inhibition of growth at 10 µM is under 1%.

What about the inhibition of growth at 10 µM [45] of the same compound?
Its inhibition of growth at 10 µM is under 1%.

And the inhibition of growth at 10 µM [46]?
Its inhibition of growth at 10 µM is under 1%.
